Screening data (PubChem)
CTSL1 counter = Fasciola hepatica cathepsin L1 inhibitors, primary screen, counter-screen for PFM18AAP inhibitor project, biochemical, QFRET, fluorogenic peptide substrate. 300,000 tested, 0.49% active. AID 1906, 2009. inhibition, % at 5.96 µM. recombinant F. hepatica cathepsin L1, Z-Leu-Arg-MCA fluorescence;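 active = inhibition above the mean of all tested compounds plus 3 SD, set per screening campaign, cut at about 17% in these data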;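 note: 0% = plate median of test compound wells and 100% = 1 µM Z-Phe-Ala-diazomethylketone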
TDP2 inh = human TDP2 enzyme inhibitors, primary screen, biochemical, epi absorbance, recombinant enzyme. Tyrosyl-DNA phosphodiesterase 2 (Homo sapiens), O95551. T5PNP hydrolysis, p-nitrophenol absorbance 415 nm. 370,000 tested, 0.34% active. inhibition, % at 12.8 µM. AID 720702, 2013;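 active = inhibition above the mean of all tested compounds plus 3 SD, set per campaign, cut at about 25% in these data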;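 note: 0% = DMSO with enzyme and 100% = buffer with substrate but no TDP2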
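Assay system: Recombinant human TDP2 | Quantity: 120 nM TDP2 per well | Incubation: 2 h at 37 °C | Signal: Epi absorbance | Evaluation: Percent inhibition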
PRMT1 FP inh = PRMT1 methyltransferase inhibitors, primary screen, biochemical, fluorescence polarization. Protein arginine N-methyltransferase 1 (Homo sapiens), Q99873. recombinant PRMT1, activity-based probe fluorescence polarization. inhibition, % at 2.79 µM. 370,000 tested, 1.3% active;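 active = inhibition above about 21% made by adding two undisclosed values, limit read from the data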
Target sequence (Q99873 whole entry, looked up): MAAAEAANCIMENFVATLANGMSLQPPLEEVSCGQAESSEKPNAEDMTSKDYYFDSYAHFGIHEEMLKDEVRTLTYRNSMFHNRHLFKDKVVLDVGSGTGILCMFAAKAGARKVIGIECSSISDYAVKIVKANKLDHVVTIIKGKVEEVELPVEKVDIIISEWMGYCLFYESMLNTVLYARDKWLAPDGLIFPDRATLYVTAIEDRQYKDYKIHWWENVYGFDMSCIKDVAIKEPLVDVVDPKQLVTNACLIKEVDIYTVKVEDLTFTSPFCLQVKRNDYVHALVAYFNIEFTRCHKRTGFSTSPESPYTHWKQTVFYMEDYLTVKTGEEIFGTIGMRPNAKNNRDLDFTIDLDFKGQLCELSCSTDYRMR
PAD4 inh = human PAD4 inhibitors, primary screen, biochemical, fluorescence polarization, 1536-well format | inhibition, % at 6.36 µM | Protein-arginine deiminase type-4 (Homo sapiens), Q9UM07 | 330,000 tested, 0.41% active | AID 485272, 2010 | recombinant PAD4, RCA probe fluorescence polarization;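 active = percent inhibition above a cutoff equal to the mean of all tested compounds plus 3 SD, cut at about 15% in these data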;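 note: 0% = PAD4 with RCA probe and DMSO and 100% = probe without PAD4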
GSTO1 inh = inhibitors of recombinant GSTO1, primary screen, counter-screen for RBBP9 inhibitor project, biochemical, fluorescence polarization | Glutathione S-transferase omega-1 (Homo sapiens), P78417 | activity-based probe fluorescence polarization | inhibition, % at 5.96 µM | 300,000 tested, 1.1% active;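 active = inhibition above the campaign mean inhibition plus 3 SD, cut at about 35% in these data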;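 note: 0% = GSTO1-1 with DMSO and 100% = wells lacking GSTO1-1 enzyme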
TDP2 inh conf = human TDP2 enzyme inhibitors, retest, confirmation, biochemical, epi absorbance, recombinant enzyme; absorbance read-out; inhibition, % at 12.8 µM; 1,100 tested, 22% active; AID 743263, 2014; shares compounds with TDP2 inh; in the data active = inhibition above about 25%;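 note: 0% = vehicle with enzyme and 100% = no enzyme buffer only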
The depositor's hits bear a star; . = no result shown. Compounds with a hit are over-represented: about 2.5% of the library has one in this group of screens.

SMILES	CTSL1 counter	TDP2 inh	PRMT1 FP inh	PAD4 inh	GSTO1 inh	TDP2 inh conf
O=C1NC(=O)/C(=C/c2cc3c(cc2Br)OCO3)S1	0	9	1	2	-7	.
CCOC(=O)CC[C@@H]1CC[C@]2(CCCN(Cc3ccc(Cl)cc3)C2)O1	.	10	-1	.	.	.
O=[N+]([O-])c1ccc(CN2CCN(c3ccccc3Cl)CC2)o1	2	27*	0	-5	2	18
O=C(CSc1ccccc1)NCc1ccco1	3	8	1	0	7	.
O=C(CNc1cccc2ccccc12)N/N=C/C(Br)=C/c1ccccc1	2	38*	20	2	15	-1
O=C(Nc1ccc2nc3n(c(=O)c2c1)CCCCC3)c1c(F)ccc([N+](=O)[O-])c1F	-2	25*	1	12	-26	38*
CS(=O)(=O)c1nc(S(=O)(=O)c2ccc(Cl)cc2)c(NCCCN2CCOCC2)s1	2	27*	-1	2	5	1
COc1cc(NC(=O)C2CCCN(S(=O)(=O)c3cccc4cccnc34)C2)cc(OC)c1 (centres undefined)	.	-1	0	.	.	.
N#Cc1ccc(OCc2ccc(C(=O)O)o2)cc1	-4	26*	-3	-2	7	2
CCC(=O)NC(c1cccs1)c1cc([N+](=O)[O-])c2cccnc2c1OC (centres undefined)	.	70*	14	.	.	18
CCOC(=O)Cn1cc(CN2C(C(=O)OC)CN(Cc3ccccc3)CCS2(=O)=O)nn1 (centres undefined)	.	0	-4	.	.	.
Cc1ccc(S(=O)(=O)CCC(=O)N(CCN2CCOCC2)c2nc3ccccc3s2)cc1	11	8	0	-6	7	.
CCCCNc1cc(NC(C)=O)cc2cc(OC)c(OC)cc12	-1	30*	4	-14	35*	29*
CCc1ccc(/C=C/C(=O)NC2=NCCS2)cc1	.	-4	-2	.	.	.
CC(=O)c1c(C)[nH]c(C(=O)OCC(=O)NNC(=O)c2ccc([N+](=O)[O-])cc2)c1C	.	3	-1	-3	.	.
CC(=O)c1ccc2c(c1)C1C=CCC1C(c1ccncc1)N2 (centres undefined)	4	32*	9	-10	44*	14
Cc1ccc(S(=O)(=O)N/N=C/c2ccccc2F)cc1[N+](=O)[O-]	-3	29*	4	-3	6	8
CC(=O)N1CCN(C(=O)CCn2nnc3ccccc32)CC1	.	17	-1	.	.	.
O=C1CC(c2ccc(Cl)cc2)CC(=O)C1CS(=O)(=O)c1ccccc1 (centres undefined)	3	1	20	-2	15	.
CC(=O)N(Cc1c(C)nn(-c2ccccc2)c1Cl)c1ccc(Cl)cc1	1	5	0	4	6	.
Cc1ccc2[nH]c(O)c(N=Nc3nc4ccccc4s3)c2c1	8	25*	-6	3	8	-18
COC(=O)[C@]1(CNC(=O)C(C)(C)C)CC(=O)N(C)[C@@H]1c1ccccc1	.	1	5	.	.	.
CCn1c2ccccc2c2cc(NC(=O)COC(=O)c3cccc(F)c3)ccc21	.	3	-1	.	.	.
CC(C)CN(C(=O)CCc1ccccc1Cl)c1c(N)n(Cc2ccccc2)c(=O)[nH]c1=O	1	27*	0	1	0	-5
C=CC[C@@]1(c2ccccc2)Oc2ccccc2-c2nc3ccccc3nc21	.	11	0	.	.	.
CC(C)Oc1ccc(S(=O)(=O)N2CCOCC2)cc1NC(=O)Cc1c(F)cccc1Cl	4	29*	1	-2	13	0
CCC(CC)NC(=O)c1cccc([N+](=O)[O-])c1C	2	2	0	2	1	.
COc1cc(NC2CCCCC2O)c2nc(-c3ccc(Cl)cc3)ccc2c1 (centres undefined)	4	33*	1	11	52*	-2
